Calls of active or inactive are those of the source. The rule behind the calls is not given here.
How the values were obtained:
[1] = tested on: Mus musculus; assay: Anticonvulsant activity in intraperitoneally dosed Albino Swiss CD1 mouse assessed as time to peak effect by maximal electroshock test; type: functional
[2] = species on record: Mus musculus; assay: Protective index, ratio of neurotoxic TD50 in Albino Swiss CD1 mouse by rotarod test to anticonvulsant ED50 in Albino Swiss CD1 mouse by maximal electroshock test
Summary of the method: (§1)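 The protective index is the rotarod TD50 divided by the MES or scPTZ ED50. Each value came from ip dosing in male CD-1 mice with probit analysis, and the reference drugs were tested under the same conditions.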

[3] = Neurological toxicity in intraperitoneally dosed Albino Swiss CD1 mouse by rotarod test; type: organism-based; conditions: in vivo, ip
Summary of the method: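 Mice trained on the rotarod were given various ip doses, four groups in all, and tested at 10 rpm. Failure to stay on the rod for at least 1 min indicated neurotoxicity.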

[4] = tested on: Mus musculus; assay: Anticonvulsant activity in intraperitoneally dosed Albino Swiss CD1 mouse by subcutaneous pentylenetetrazole test; type: functional
Summary of the method: (§2)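 Male CD-1 mice were dosed ip (0.1 mL/10 g, methylcellulose vehicle), at least four dose groups of 6 mice each. Protection in MES meant no hindlimb tonic extension after a 25 mA, 50 Hz, 0.2 s ear-electrode shock. Protection in scPTZ meant no clonus over 30 min.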

[5] = tested on: Mus musculus; assay: Anticonvulsant activity in intraperitoneally dosed Albino Swiss CD1 mouse assessed as time to peak effect after 2 hrs by subcutaneous pentylenetetrazole test; type: functional
[6] = tested on: Mus musculus; assay: Anticonvulsant activity in intraperitoneally dosed Albino Swiss CD1 mouse by maximal electroshock test; type: functional; conditions: Albino Swiss CD1, ip; summary of the method: as §2
[7] = tested on: Mus musculus; assay: Anticonvulsant activity in Albino Swiss CD1 mouse at 100 mg/kg, ip after 0.5 hrs by subcutaneous pentylenetetrazole test; type: functional, organism-based; design: dose 100 mg/kg
Summary of the method: (§3)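 Male CD-1 mice, 16–26 g, in groups of 4, each mouse used once, were given 100 mg/kg ip (0.1 mL/10 g, methylcellulose vehicle). MES used 25 mA, 500 V, 50 Hz delivered by ear electrodes for 0.2 s, and absence of hindlimb tonic extension counted as protection. In scPTZ, mice without clonic convulsions over 30 min of observation counted as protected. Both tests were run 0.5 h or 2 h after dosing.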

[8] = tested on: Mus musculus; assay: Neurological toxicity in Albino Swiss CD1 mouse at 100 mg/kg, ip after 2 hrs by rotarod test; type: organism-based; design: dose 100 mg/kg, route intraperitoneal; conditions: in vivo
Summary of the method: (§4)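 Mice were trained on a 2 cm rod for 3 min, with unlimited trials, at least 24 h before testing. Each was then dosed ip at 100 mg/kg and tested at 10 rpm 0.5 h or 2 h later, in groups of 4. Failure to stay on the rod for at least 1 min indicated neurotoxicity.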

[9] = tested on: Mus musculus; assay: Anticonvulsant activity in Albino Swiss CD1 mouse at 100 mg/kg, ip after 0.5 hrs by maximal electroshock test; type: functional, organism-based; design: dose 100 mg/kg; summary of the method: as §3
[10] = tested on: Mus musculus; assay: Anticonvulsant activity in Albino Swiss CD1 mouse at 100 mg/kg, ip after 2 hrs by subcutaneous pentylenetetrazole test; type: functional, organism-based; design: dose 100 mg/kg; summary of the method: as §3
[11] = tested on: Mus musculus; assay: Anticonvulsant activity in Albino Swiss CD1 mouse at 100 mg/kg, ip after 2 hrs by maximal electroshock test; type: functional, organism-based; design: dose 100 mg/kg; summary of the method: as §3
[12] = tested on: Mus musculus; assay: Neurological toxicity in Albino Swiss CD1 mouse at 100 mg/kg, ip after 0.5 hrs by rotarod test; type: organism-based; design: dose 100 mg/kg, route intraperitoneal; conditions: in vivo; summary of the method: as §4
[13] = tested on: Mus musculus; assay: Anticonvulsant activity in intraperitoneally dosed Albino Swiss CD1 mouse after 0.5 hrs by maximal electroshock test; type: functional; summary of the method: as §2
[14] = tested on: Mus musculus; assay: Anticonvulsant activity in intraperitoneally dosed Albino Swiss CD1 mouse after 0.5 hrs by subcutaneous pentylenetetrazole test; type: functional; summary of the method: as §2
[15] = tested on: Mus musculus; assay: Protective index, ratio of neurotoxic TD50 in Albino Swiss CD1 mouse by rotarod test to anticonvulsant ED50 in Albino Swiss CD1 mouse by subcutaneous pentylenetetrazole test; summary of the method: as §1

Structure (SMILES)	Time [1] [h]	Ratio TD50/ED50 [2]	TD50 [3] [mg/kg]	ED50 [4] [mg/kg]	Time [5] [h]	ED50 [6] [mg/kg]	Activity [7]	Activity [8]	Activity [9]	Activity [10]	Activity [11]	Activity [12]	MED50 [13] [mg/kg]	MED50 [14] [mg/kg]	Ratio TD50/ED50 [15]
NC(=O)N1c2ccccc2C=Cc2ccccc21 [CARBAMAZEPINE]	0.5	3.47	49.3	> 100	0.5	14.2	–	–	–	–	–	–	–	–	–
CC(C(=O)NCC1CCCCC1)N1C(=O)CCC1=O (centres undefined)	–	–	–	–	–	–	inactive	Non-toxic	inactive	inactive	inactive	Non-toxic	–	–	–
CC1CC(=O)N(C(C)C(=O)NCc2ccccc2F)C1=O (racemic)	0.5	2.97	239	–	0.5	80.5	inactive	Non-toxic	–	inactive	inactive	Non-toxic	100	–	–
CC(C(=O)NCc1ccccc1)N1C(=O)CCC1=O (racemic)	0.5	–	–	–	0.5	–	–	Non-toxic	–	inactive	inactive	Non-toxic	100	100	–
CCC(C(=O)NCc1cccc(Cl)c1)N1C(=O)CCC1=O (racemic)	0.5	1.12	180	78.8	0.5	96.5	–	Non-toxic	–	inactive	inactive	Non-toxic	100	100	2.28
CC(C(=O)NCc1ccc(Cl)cc1)N1C(=O)CCC1=O (racemic)	0.5	2.48	228	43.6	0.5	91.8	–	Non-toxic	–	inactive	inactive	Non-toxic	100	100	5.23
CC(C(=O)NCc1cccc(F)c1)N1C(=O)CCC1=O (racemic)	0.5	>6.46	> 500	–	0.5	77.4	inactive	Non-toxic	–	inactive	inactive	Non-toxic	100	–	–
CC1CC(=O)N(C(C)C(=O)NCc2ccccc2C(F)(F)F)C1=O (racemic)	–	–	–	–	–	–	inactive	Non-toxic	inactive	inactive	inactive	Non-toxic	–	–	–
CCC(C(=O)NCC1CCCCC1)N1C(=O)CCC1=O (racemic)	–	–	–	–	–	–	inactive	Non-toxic	inactive	inactive	inactive	Non-toxic	–	–	–
CC1CC(=O)N(C(C)C(=O)NCc2ccc(F)cc2)C1=O (racemic)	–	–	–	–	–	–	inactive	Non-toxic	inactive	inactive	inactive	Non-toxic	–	–	–
CCC(C(=O)NCc1ccc(C(F)(F)F)cc1)N1C(=O)CCC1=O (racemic)	0.5	1.62	112	80.4	0.5	69.4	–	Non-toxic	–	inactive	inactive	Non-toxic	100	100	1.4
CC1CC(=O)N(C(C)C(=O)NCc2ccccc2Cl)C1=O (racemic)	0.5	3.2	275	–	0.5	85.8	inactive	Non-toxic	–	inactive	inactive	Non-toxic	100	–	–
COC[C@@H](NC(C)=O)C(=O)NCc1ccccc1 [LACOSAMIDE]	0.5	–	–	> 500	0.5	9.24	–	–	–	–	–	–	–	–	–
CC(C(=O)NCc1ccccc1C(F)(F)F)N1C(=O)CCC1=O (racemic)	–	–	–	–	–	–	inactive	Non-toxic	inactive	inactive	inactive	Non-toxic	–	–	–
CCCC(CCC)C(=O)O [VALPROIC ACID]	0.5	–	–	–	0.5	–	–	–	–	–	–	–	–	–	–
CC1CC(=O)N(C(C)C(=O)NCc2cccc(C(F)(F)F)c2)C1=O (racemic)	–	–	–	–	–	–	inactive	Non-toxic	inactive	inactive	inactive	Non-toxic	–	–	–
CC1CC(=O)N(C(C)C(=O)NCC2CCCCC2)C1=O (racemic)	–	–	–	–	–	–	inactive	Non-toxic	inactive	inactive	inactive	Non-toxic	–	–	–
CC(C(=O)NCc1ccc(F)cc1)N1C(=O)CCC1=O (racemic)	–	–	–	–	–	–	inactive	Non-toxic	inactive	inactive	inactive	Non-toxic	–	–	–
CC(C(=O)NCc1cccc(C(F)(F)F)c1)N1C(=O)CCC1=O (racemic)	0.5	3.59	332	–	0.5	92.4	inactive	Non-toxic	–	inactive	inactive	Non-toxic	100	–	–
CC(C(=O)NCc1cccc(Cl)c1)N1C(=O)CCC1=O (racemic)	0.5	4.23	347	–	0.5	82	inactive	Non-toxic	–	inactive	inactive	Non-toxic	100	–	–
CC1CC(=O)N(C(C)C(=O)NCc2cccc(Cl)c2)C1=O (racemic)	0.5	2.73	247	–	0.5	90.3	inactive	Non-toxic	–	inactive	inactive	Non-toxic	100	–	–
CC1CC(=O)N(C(C)C(=O)NCc2ccc(Cl)cc2)C1=O (racemic)	–	–	–	–	–	–	inactive	Non-toxic	inactive	inactive	inactive	Non-toxic	–	–	–
CCC1(C)CC(=O)NC1=O (centres undefined) [ETHOSUXIMIDE]	0.25	–	–	–	0.25	> 500	–	–	–	–	–	–	–	–	–
CC1CC(=O)N(C(C)C(=O)NCc2cccc(F)c2)C1=O (racemic)	0.5	2.29	297	–	0.5	130	inactive	Non-toxic	–	inactive	inactive	Non-toxic	100	–	–
CC(C(=O)NCc1ccccc1Cl)N1C(=O)CCC1=O (racemic)	0.5	4.57	340	–	0.5	74.5	inactive	Non-toxic	–	inactive	inactive	Non-toxic	100	–	–
